Results from ChEMBL document CHEMBL1135679, “Potent delta-opioid receptor agonists containing the Dmt-Tic pharmacophore” (J Med Chem, 2002).
pIC50, pKi: −log10 of the molar value. Square brackets hold non-standard residues; d marks the D form. Peptide text beside a SMILES is read from it. Dmt = Cc1cc(O)cc(C)c1C[C@H](N)C(=O)O; Tic = O=C(O)[C@@H]1Cc2ccccc2CN1

Tests used:
Mu-type opioid receptor [1] = biological target: Mu-type opioid receptor (Cavia porcellus, UniProt P97266); experiment: In vitro inhibitory activity against electrically evoked contractions of guinea pig ileum (GPI); format: functional, tissue-based
Chain of Mu-type opioid receptor (Cavia porcellus, UniProt P97266) (P97266 whole entry): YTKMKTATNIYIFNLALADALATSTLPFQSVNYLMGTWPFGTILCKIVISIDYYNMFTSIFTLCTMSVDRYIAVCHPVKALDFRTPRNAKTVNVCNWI
How it was run: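 Isolated tissue bioassay. IC50 read from concentration–response curves of agonist inhibition. Mean ± SE of at least five fresh tissue samples, with an internal standard peptide run for each tissue.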

[2] = biological target: Delta-type opioid receptor (Mus musculus, UniProt P32300); experiment: In vitro inhibitory activity against electrically evoked contractions of in mouse vas deferens (MVD); format: functional, tissue-based
Chain of Delta-type opioid receptor (Mus musculus, UniProt P32300) (P32300 whole entry): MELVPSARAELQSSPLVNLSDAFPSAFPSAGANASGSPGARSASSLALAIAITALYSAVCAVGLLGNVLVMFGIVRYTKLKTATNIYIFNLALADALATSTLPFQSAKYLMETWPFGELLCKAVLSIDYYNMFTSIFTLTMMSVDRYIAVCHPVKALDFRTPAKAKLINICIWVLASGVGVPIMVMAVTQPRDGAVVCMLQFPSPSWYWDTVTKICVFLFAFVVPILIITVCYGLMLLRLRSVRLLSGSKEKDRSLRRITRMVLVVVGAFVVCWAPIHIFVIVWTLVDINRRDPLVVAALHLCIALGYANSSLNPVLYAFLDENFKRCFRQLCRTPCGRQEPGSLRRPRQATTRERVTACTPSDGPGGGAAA

[3] = biological target: Delta-type opioid receptor (Rattus norvegicus, UniProt P33533); experiment: Inhibition of [3H]DPDPE binding to Opioid receptor delta 1 of rat brain P2 synaptosomes; format: subcellular
Chain of Delta-type opioid receptor (Rattus norvegicus, UniProt P33533) (P33533 whole entry): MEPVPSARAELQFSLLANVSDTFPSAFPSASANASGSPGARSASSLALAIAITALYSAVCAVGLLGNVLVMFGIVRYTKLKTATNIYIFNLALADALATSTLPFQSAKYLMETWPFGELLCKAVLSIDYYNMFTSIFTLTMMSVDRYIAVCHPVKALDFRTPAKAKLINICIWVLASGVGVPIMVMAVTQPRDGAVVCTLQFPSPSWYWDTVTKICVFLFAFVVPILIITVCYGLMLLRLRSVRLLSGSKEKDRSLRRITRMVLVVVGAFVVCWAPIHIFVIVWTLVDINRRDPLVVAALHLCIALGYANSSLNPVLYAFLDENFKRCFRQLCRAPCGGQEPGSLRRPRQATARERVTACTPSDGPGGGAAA
How it was run: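 Rat brain P2 synaptosomes, pretreated 60 min at room temperature in 0.1 M NaCl, 0.4 mM GDP, 50 mM HEPES pH 7.5 and 50 µg/mL trypsin inhibitor, then washed and frozen at -80 °C. Competition against [3H]DPDPE for 2 h at room temperature. Nonspecific binding defined with 2 µM unlabelled peptide. Filtered on GF/C and counted. Five to eight doses in duplicate, 3–5 independent preparations, mean ± SE. Ki via Cheng–Prusoff.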

Mu-type opioid receptor [4] = biological target: Mu-type opioid receptor (Rattus norvegicus, UniProt P33535); experiment: Inhibition of [3H]DAGO binding to Opioid receptor mu 1 of rat brain P2 synaptosomes; format: subcellular
Chain of Mu-type opioid receptor (Rattus norvegicus, UniProt P33535) (P33535 whole entry): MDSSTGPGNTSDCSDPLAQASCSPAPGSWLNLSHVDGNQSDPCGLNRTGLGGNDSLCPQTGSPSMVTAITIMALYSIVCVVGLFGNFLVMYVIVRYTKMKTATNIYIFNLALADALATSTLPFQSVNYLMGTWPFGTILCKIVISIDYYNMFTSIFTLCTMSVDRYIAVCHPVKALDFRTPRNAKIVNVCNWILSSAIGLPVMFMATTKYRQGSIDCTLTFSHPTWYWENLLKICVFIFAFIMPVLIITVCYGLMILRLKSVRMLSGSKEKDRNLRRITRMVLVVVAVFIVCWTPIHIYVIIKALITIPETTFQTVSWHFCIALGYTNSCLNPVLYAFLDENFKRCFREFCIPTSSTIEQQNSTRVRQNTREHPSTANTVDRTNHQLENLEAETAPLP
How it was run: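 Competition binding on rat brain P2 synaptosomes. Synaptosomes were preincubated 60 min at room temperature in 0.1 M NaCl, 0.4 mM GDP, 50 mM HEPES pH 7.5 and 50 µg/mL soybean trypsin inhibitor to strip endogenous opioids, then washed, stored at -80 °C, and labelled with [3H]DAGO. Incubation ran 2 h at room temperature to equilibrium. Nonspecific binding was set with 2 µM unlabelled peptide. Bound ligand was collected by GF/C filtration and counted. Five to eight doses in duplicate, 3–5 repetitions on separate preparations, mean ± SE. Ki by Cheng–Prusoff.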

[5] = Relative binding to mu and delta opioid receptors (ratio of Ki)
[6] = biological target: Delta-type opioid receptor (Mus musculus) (UniProt P32300); conditions: Vas deferens
Chain of Delta-type opioid receptor (Mus musculus) (P32300 whole entry): as the sequence (P32300 whole entry) above

[7] = biological target: Delta-type opioid receptor (Mus musculus) (UniProt P32300); experiment: In vitro inhibitory activity against electrically evoked contractions of the mouse vas deferens (MVD); format: functional, tissue-based

SMILES	pIC50 (Mu-type opioid receptor [1])	pIC50 [2]	pKi [3]	pKi (Mu-type opioid receptor [4])	Selectivity [5]	Ke [6] [nM]	Ke [7] [nM]
Cc1cc(O)cc(C)c1C[C@H](N)C(=O)N1Cc2ccccc2C[C@H]1C(=O)N[C@H](C)c1nc2ccccc2[nH]1	8.20	10.59	10.33	9.63	5	–	–
CC(C)[C@H](NC(=O)[C@H](CC(=O)O)NC(=O)[C@H](Cc1ccccc1)NC(=O)[C@H](C)NC(=O)[C@@H](N)Cc1ccc(O)cc1)C(=O)N[C@H](C(=O)NCC(=O)O)C(C)C	< 5.92	9.52	9.62	6.57	1140	–	–
Cc1cc(O)cc(C)c1C[C@H](N)C(=O)N1Cc2ccccc2C[C@H]1C(=O)NCCc1nc2ccccc2[nH]1	6.97	–	–	–	82	4.78	–
Cc1cc(O)cc(C)c1C[C@H](N)C(=O)N1Cc2ccccc2C[C@H]1C(=O)NCc1nc2ccccc2[nH]1	7.39	10.46	–	–	–	–	–
Cc1cc(O)cc(C)c1C[C@H](N)C(=O)N1Cc2ccccc2C[C@H]1C(=O)N[C@H](C)C(N)=O (H-[Dmt]-[Tic]-[dA]-NH2)	< 5.00	–	9.52	7.32	158	25.1	–
Cc1cc(O)cc(C)c1C[C@H](N)C(=O)N1Cc2ccccc2C[C@H]1C(=O)N[C@@H](CC(=O)O)c1nc2ccccc2[nH]1	–	–	–	–	122	–	–
Cc1cc(O)cc(C)c1C[C@H](N)C(=O)N1Cc2ccccc2C[C@H]1C(=O)N[C@@H](Cc1nc2ccccc2[nH]1)C(=O)O	5.81	10.82	10.38	7.66	516	–	–
Cc1cc(O)cc(C)c1C[C@H](N)C(=O)N1Cc2ccccc2C[C@H]1C(=O)N[C@@H](CC(=O)O)C(N)=O (H-[Dmt]-[Tic]-Asp-NH2)	< 5.00	–	9.54	5.59	8880	–	7.58
Cc1cc(O)cc(C)c1C[C@H](N)C(=O)N1Cc2ccccc2C[C@H]1C(=O)N[C@@H](CC(N)=O)C(=O)O (H-[Dmt]-[Tic]-Asn-OH)	< 5.00	–	8.96	7.10	73	5.88	–
Cc1cc(O)cc(C)c1C[C@H](N)C(=O)N1Cc2ccccc2C[C@H]1C(=O)N[C@@H](C)c1nc2ccccc2[nH]1	7.14	–	10.20	9.39	6.5	–	–
Cc1cc(O)cc(C)c1C[C@H](N)C(=O)N1Cc2ccccc2C[C@H]1C(=O)N[C@@H](C)C(N)=O (H-[Dmt]-[Tic]-Ala-NH2)	–	–	–	–	195	10	–
C[C@@H](NC(=O)[C@@H](N)Cc1ccc(O)cc1)C(=O)N[C@@H](Cc1ccccc1)C(=O)NCC(=O)N[C@@H](Cc1ccc(O)cc1)C(=O)N1CCC[C@H]1C(=O)N[C@@H](CO)C(N)=O [DERMORPHIN]	8.92	–	–	8.91	–	–	–
